Test results taken from paper PMC5041297 (Clinical cancer research : an official journal of the …, 2016).
Where two headings read alike, the source gives them in different places.

Legend:
purified kinases = details: cited from earlier work; for inhibition of certain kinases: high concentrations, cell-free conditions
PARP = details: cited from earlier work
[1] = tested on: MPN erythroid and myeloid progenitors; test: Colony forming assay, mononuclear cells from MPN patients; assay type: cell-based, human; details: for IC50: Homo sapiens
In short: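 Peripheral-blood mononuclear cells from patients, Ficoll-Hypaque purified, washed into RPMI 1640 and mixed with methylcellulose medium containing PARP inhibitor (0, 0.5, 1, 2.5, 5, 10, 20 μM or 0, 0.25, 0.5, 1, 2, 5 μM; DMSO 0.1%). 1–5 × 10^5 cells per plate, 2–4 replicate plates, 37 °C, 5% CO2. Colonies (>40 cells) scored at 10–14 days (some CMMoL at 5–7 days). IC50 is 50% of diluent-control colonies, from linear regression after exponential transformation.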

Row | IC50 ([1]; read-out: IC50 values averaging, CML samples) | IC50 ([1]; read-out: IC50 values averaging, CMMoL samples) | IC50 ([1]; read-out: mean IC50, JAK2V617F mutated samples) | IC50 ([1]; read-out: veliparib IC50s, 5 of 16 individual JAK2 mutated samples) | IC50 lower in MPN samples with impaired RAD51 foci formation compared to those without ([1]; on average, p = 0.028) | Compound | off-target kinase inhibitory activity (purified kinases) | more potent in vitro (olaparib relative to veliparib) (PARP) | inhibition of certain kinases (purified kinases) | IC50 lower in MPN samples than in normal controls ([1]; average, MPN samples vs normal controls, P<0.0001)
1 |  |  |  |  |  | O=C(c1cc(Cc2n[nH]c(=O)c3ccccc23)ccc1F)N1CCN(C(=O)C2CC2)CC1 [Olaparib] | lacks this off-target kinase inhibitory activity | roughly 10 fold |  | 
2 |  |  |  |  |  | CN(C)CC(=O)Nc1ccc2[nH]c(=O)c3ccccc3c2c1 [PJ-34] |  |  | might also inhibit certain kinases | 
3 | 3000 nM | 3000 nM | 5700 nM | < 2000 nM | 3 fold | C[C@]1(c2nc3c(C(N)=O)cccc3[nH]2)CCCN1 [Veliparib] |  |  | might also inhibit certain kinases | 4 fold
